CDK5 p35 inh = inhibitors of human CDK5/p35 kinase, primary screen, biochemical, single concentration. Recombinant CDK5/p35, ADP-Glo luminescence, 60 min. inhibition, % at 10 µM. hit rate 0.01% among 330,000;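 active = highest replicate inhibition of at least 50% and at least 75% of replicates reaching 50%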;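 note: plate controls were DMSO neutral control for no effect and GW8510 at 10 µM for full effect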
STK33 kinase inh = inhibitors of purified STK33 kinase, primary screen, biochemical, ADP-Glo luminescence, homogeneous, cell-free; Serine/threonine-protein kinase 33 (Homo sapiens), Q9BYT3; MBP phosphorylation; hit rate 0.073% among 320,000; inhibition, % at 10 µM;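 active = inhibition at or above 25%, using the most active replicate where run in duplicate; inactive = inhibition below 25%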
GSK3 alpha inh = blockers of GSK3A enzyme activity – biochemical, luminescence, cell-free homogeneous, HTS, primary screen | GSK-3 alpha kinase, ADP-Glo luminescence, 60 min | AID 2650, 2010 | hit rate 0.1% among 320,000 | inhibition, % at 10 µM | Glycogen synthase kinase-3 alpha (Homo sapiens), P49840;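 active = more than half of replicates show inhibition above 20%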;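 note: GST-tagged GSK-3 alpha with peptide substrate and 25 µM ATP; 0% = DMSO neutral wells and 100% = GW8510 positive control wells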
Target sequence (P49840 whole entry, looked up): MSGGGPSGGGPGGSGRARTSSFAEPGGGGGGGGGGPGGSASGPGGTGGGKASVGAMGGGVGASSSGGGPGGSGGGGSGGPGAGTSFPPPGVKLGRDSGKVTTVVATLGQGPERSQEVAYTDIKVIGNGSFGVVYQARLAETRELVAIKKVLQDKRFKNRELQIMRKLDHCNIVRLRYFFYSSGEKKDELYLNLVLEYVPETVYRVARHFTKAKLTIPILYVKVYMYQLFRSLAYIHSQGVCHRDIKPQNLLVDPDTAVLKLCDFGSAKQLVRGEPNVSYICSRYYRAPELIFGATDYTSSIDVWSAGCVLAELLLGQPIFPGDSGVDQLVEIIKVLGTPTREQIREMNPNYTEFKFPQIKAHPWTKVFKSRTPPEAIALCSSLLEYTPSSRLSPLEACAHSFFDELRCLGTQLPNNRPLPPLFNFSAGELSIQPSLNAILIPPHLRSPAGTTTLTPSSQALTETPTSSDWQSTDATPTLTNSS
GSK3beta inhib = human GSK3beta kinase inhibitors, primary screen, biochemical, cell-free homogeneous, HTS. GST-GSK3beta kinase, ADP-Glo luminescence, 60 min; active compounds read low. hit rate 0.038% among 300,000. Glycogen synthase kinase-3 beta (Homo sapiens), P49841. AID 2097, 2009. activity score (negative = inhibition), % at 10 µM;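 active = more than half of replicate wells score below -50%, meaning over 50% inhibition versus plate controls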;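 note: 0% = median DMSO wells and -100% = median GW8510 positive control wells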
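Test system: GST-fused GSK3beta enzyme, cell-free | Quantity: 1.6 ng GST-GSK3beta enzyme per well | Reagent: 25 µM ATP with peptide substrate | Schedule: 60 min enzyme reaction, room temperature | Signal: Luminescent ADP-Glo measurement of ADP formed | Read-out basis: Score relative to plate controls | Control set: DMSO and 20 µM GW8510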
DYRK1A inh = rat Dyrk1A kinase inhibitors, primary screen, biochemical, single point, plate reader; ADP-Glo luminescence, NFATc1 peptide; inhibition, % at 12.5 µM; hit rate 0.43% among 310,000; Dual specificity tyrosine-phosphorylation-regulated kinase 1A (Rattus norvegicus), Q63470; in the data active = inhibition above about 50%;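 note: plate controls were vehicle with enzyme for no effect and no enzyme for full effect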
An asterisk follows results filed as active. The sample as a whole holds a higher share of hits than the screen did.

`O=C(NCCCO)c1cc2c([nH]c3ccccc32)c(-c2ccccc2)n1` gave CDK5 p35 inh 1, STK33 kinase inh 29*, GSK3 alpha inh 1, GSK3beta inhib 2 and DYRK1A inh 4.
For CCOc1ccccc1/C=N/NC(=O)c1nnn(-c2nonc2N)c1CN1CCCC1 the results were CDK5 p35 inh -1, STK33 kinase inh 1, GSK3 alpha inh 109*, GSK3beta inhib -86* and DYRK1A inh 3.
For COc1cccc(-c2nc(NCCN3CCOCC3)c3ccccc3n2)c1O the results were CDK5 p35 inh -1, STK33 kinase inh -1, GSK3 alpha inh -1, GSK3beta inhib 0 and DYRK1A inh 7.
Screening N#Cc1ccc(OCC(=O)N/N=C/C2CC=CCC2)cc1 (centres undefined) returned CDK5 p35 inh 1, STK33 kinase inh 1, GSK3 alpha inh 0, GSK3beta inhib -1 and DYRK1A inh 1.
Screening CCOC(=O)CSc1ccc2nnc(-c3ccncc3)n2n1 returned CDK5 p35 inh -1, STK33 kinase inh 2, GSK3 alpha inh 81*, GSK3beta inhib 0 and DYRK1A inh 14.
Screening C=CC(=O)Nc1ccc(CN2C(=O)N(c3c(Cl)c(OC)cc(OC)c3Cl)Cc3cnc(NCCCCN(CC)CC)nc32)cc1 returned CDK5 p35 inh 17, STK33 kinase inh 80*, GSK3 alpha inh 23 and DYRK1A inh 16.
`CCOc1ccc2noc3c2c1C(=O)c1ccccc1-3` gave CDK5 p35 inh 1, STK33 kinase inh 1, GSK3 alpha inh 6, GSK3beta inhib 1 and DYRK1A inh 1.
`CCN(CC)Cc1c(C(=O)N/N=C/c2cccnc2)nnn1-c1nonc1N` gave CDK5 p35 inh -2, STK33 kinase inh -1, GSK3 alpha inh 53*, GSK3beta inhib 0 and DYRK1A inh -3.
Screening CCCOc1ccc(C(=O)CCC(=O)OCC(=O)Nc2cccc(S(N)(=O)=O)c2)cc1 returned CDK5 p35 inh 0 and DYRK1A inh -5.
CCc1cc([N+](=O)[O-])cc(CC)c1N was read as CDK5 p35 inh -1, STK33 kinase inh 0, GSK3 alpha inh -1, GSK3beta inhib 3 and DYRK1A inh 70*.
Screening COc1cc2c(cc1OC)C(c1ccccc1Cl)N(C)CC2 (centres undefined) returned CDK5 p35 inh 1, STK33 kinase inh 0, GSK3 alpha inh -2, GSK3beta inhib 3 and DYRK1A inh -2.
Screening COc1cc(/C=N/N=C2/C(=O)Nc3ccccc32)ccc1O returned CDK5 p35 inh 8, STK33 kinase inh 38*, GSK3 alpha inh 6, GSK3beta inhib 1 and DYRK1A inh 35.
For CCC(C)[C@H]1CNCCN1CC1(c2ccccc2)CC1 (some centres undefined) the results were CDK5 p35 inh 0, STK33 kinase inh -2, GSK3 alpha inh 1, GSK3beta inhib -7 and DYRK1A inh 9.
CC(=O)N1CCc2c(sc(NC(=O)CN3C(=O)CCC3=O)c2C(N)=O)C1 was read as CDK5 p35 inh 12, STK33 kinase inh 0, GSK3 alpha inh 93*, GSK3beta inhib -79* and DYRK1A inh 28.
For N#C/C(=C/C=C/c1ccccc1)C(=O)Nc1ccccc1 the results were CDK5 p35 inh -2, STK33 kinase inh 16*, GSK3 alpha inh 0 and DYRK1A inh -13.
For OCC[C@H]1C[C@@H](O)[C@H](O)[C@@]2(CCc3ccccc3CO2)O1 the results were CDK5 p35 inh -4, STK33 kinase inh 1, GSK3 alpha inh -2 and DYRK1A inh -13.
For Cc1cc(C)cc(N=Cc2c(O)c3ccccc3oc2=O)c1 the results were CDK5 p35 inh 0, STK33 kinase inh -2, GSK3 alpha inh -1 and GSK3beta inhib 5.
Screening CCn1cc(/C=C/C(=O)c2ccc(O)cc2)c(C)n1 returned CDK5 p35 inh 3, STK33 kinase inh 44*, GSK3 alpha inh 1, GSK3beta inhib 4 and DYRK1A inh 17.
`CN(C)C=NC(=O)/C(C#N)=C1\CCc2ccccc2N1` gave CDK5 p35 inh 1, STK33 kinase inh 10, GSK3 alpha inh 52*, GSK3beta inhib -34 and DYRK1A inh 33.
`CCOc1ncccc1C(=O)Nc1cc(S(=O)(=O)N(CC)CC)ccc1N1CCOCC1` gave CDK5 p35 inh 1, STK33 kinase inh 0 and GSK3 alpha inh -1.
Screening COc1ccc(C(=O)NCC2CCCO2)cc1 (centres undefined) returned CDK5 p35 inh 2, STK33 kinase inh 0, GSK3 alpha inh -2, GSK3beta inhib 1 and DYRK1A inh 1.
`COC(=O)C1CN(C(=O)C(C)Oc2ccc(F)cc2)c2ccccc2O1` (centres undefined) gave CDK5 p35 inh 1, STK33 kinase inh 0, GSK3 alpha inh 0, GSK3beta inhib 2 and DYRK1A inh -3.
`Cc1ncc(/C=C2\C(=O)Nc3ccccc32)[nH]1` gave STK33 kinase inh 76*, GSK3 alpha inh 7 and GSK3beta inhib 0.
CN(CC(=O)Nc1cccc(F)c1)C(=O)c1ccc2c(c1)CC(c1ccccc1)OC2=O (centres undefined) was read as CDK5 p35 inh -1 and DYRK1A inh 7.
`CC1CCc2c(sc3nn[nH]c(=O)c23)C1` (centres undefined) gave CDK5 p35 inh 1, STK33 kinase inh 3, GSK3 alpha inh 52*, GSK3beta inhib -28 and DYRK1A inh 31.
For COc1ccc2nc(NC(=O)C3CSC4(C)CCC(=O)N34)sc2c1 (centres undefined) the results were CDK5 p35 inh 0, STK33 kinase inh 0, GSK3 alpha inh 5, GSK3beta inhib -4 and DYRK1A inh 1.
For COc1ccc(-c2nc(NC(=O)C3=NN(c4cccc(C)c4)C(=O)CC3)sc2C)cc1 the results were CDK5 p35 inh 2, STK33 kinase inh 0, GSK3 alpha inh 1, GSK3beta inhib 0 and DYRK1A inh 0.
`Cc1ccc(NC(=O)CN2C(=O)NC(C)(CC(C)C)C2=O)c(Br)c1` (centres undefined) gave CDK5 p35 inh -1, STK33 kinase inh -3, GSK3 alpha inh 1 and DYRK1A inh 0.
OC(COc1ccc(F)cc1Cl)CN1CCC(Cc2ccccc2)CC1 (centres undefined) was read as CDK5 p35 inh 1, STK33 kinase inh 1, GSK3 alpha inh 0, GSK3beta inhib -2 and DYRK1A inh 51*.
